# What was measured:
# Rattus norvegicus [1] = organism: Rattus norvegicus; assay: Biodistribution of radiolabeled compound in rat muscle after 2 hr activity expressed as %ID/Organ; assay type: ADME, organism-based, Muscle tissue; settings: in vivo
# Procedure, shortened: (§1)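 Mature female Sprague-Dawley rats (180–200 g) each received the 64Cu complex diluted with saline, about 15 μCi in 150 μL. Groups were sacrificed at 5 min, 30 min, 2 h and 24 h postinjection. Organs were excised, weighed and gamma-counted. %ID/organ was calculated against a weighed, counted standard.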
# Rattus norvegicus [2] = organism: Rattus norvegicus; assay: Biodistribution of radiolabeled compound in rat heart after 5 min activity expressed as %ID/Organ; assay type: ADME, organism-based; settings: in vivo; procedure, shortened: as §1
# Rattus norvegicus [3] = organism: Rattus norvegicus; assay: Biodistribution of radiolabeled compound in rat bone after 2 hr activity expressed as %ID/Organ; assay type: ADME, organism-based, Bone element; settings: in vivo; procedure, shortened: as §1
# Rattus norvegicus [4] = organism: Rattus norvegicus; assay: Biodistribution of radiolabeled compound in rat heart after 24 hr activity expressed as %ID/Organ; assay type: ADME, organism-based; settings: in vivo; procedure, shortened: as §1
# Rattus norvegicus [5] = organism: Rattus norvegicus; assay: Biodistribution of radiolabeled compound in rat fat after 5 min activity expressed as %ID/Organ; assay type: ADME, organism-based, Adipose tissue; settings: in vivo; procedure, shortened: as §1
# Rattus norvegicus [6] = organism: Rattus norvegicus; assay: Biodistribution of radiolabeled compound in rat brain after 30 min activity expressed as %ID/Organ; assay type: ADME, organism-based; settings: in vivo, 0.5 h; procedure, shortened: as §1
# Rattus norvegicus [7] = organism: Rattus norvegicus; assay: Biodistribution of radiolabeled compound in rat lung after 5 min activity expressed as %ID/Organ; assay type: ADME, organism-based; settings: in vivo; procedure, shortened: as §1
# Rattus norvegicus [8] = organism: Rattus norvegicus; assay: Biodistribution of radiolabeled compound in rat kidney after 30 min activity expressed as %ID/Organ; assay type: ADME, organism-based; settings: in vivo, 0.5 h; procedure, shortened: as §1
# Rattus norvegicus [9] = organism: Rattus norvegicus; assay: Biodistribution of radiolabeled compound in rat lung after 2 hr activity expressed as %ID/Organ; assay type: ADME, organism-based; settings: in vivo; procedure, shortened: as §1
# Rattus norvegicus [10] = organism: Rattus norvegicus; assay: Biodistribution of radiolabeled compound in rat muscle after 24 hr activity expressed as %ID/Organ; assay type: ADME, organism-based, Muscle tissue; settings: in vivo; procedure, shortened: as §1
# Rattus norvegicus [11] = organism: Rattus norvegicus; assay: Biodistribution of radiolabeled compound in rat blood after 24 hr activity expressed as %ID/Organ; assay type: ADME, organism-based; settings: in vivo; procedure, shortened: as §1
# Rattus norvegicus [12] = organism: Rattus norvegicus; assay: Biodistribution of radiolabeled compound in rat heart after 30 min activity expressed as %ID/Organ; assay type: ADME, organism-based; settings: in vivo, 0.5 h; procedure, shortened: as §1
# Rattus norvegicus [13] = organism: Rattus norvegicus; assay: Biodistribution of radiolabeled compound in rat brain after 24 hr activity expressed as %ID/Organ; assay type: ADME, organism-based; settings: in vivo; procedure, shortened: as §1
# Rattus norvegicus [14] = organism: Rattus norvegicus; assay: Biodistribution of radiolabeled compound in rat bone after 5 min activity expressed as %ID/Organ; assay type: ADME, organism-based, Bone element; settings: in vivo; procedure, shortened: as §1
# Rattus norvegicus [15] = organism: Rattus norvegicus; assay: Biodistribution of radiolabeled compound in rat muscle after 5 min activity expressed as %ID/Organ; assay type: ADME, organism-based, Muscle tissue; settings: in vivo; procedure, shortened: as §1
# Rattus norvegicus [16] = organism: Rattus norvegicus; assay: Biodistribution of radiolabeled compound in rat muscle after 30 min activity expressed as %ID/Organ; assay type: ADME, organism-based, Muscle tissue; settings: in vivo, 0.5 h; procedure, shortened: as §1
# Rattus norvegicus [17] = organism: Rattus norvegicus; assay: Biodistribution of radiolabeled compound in rat fat after 2 hr activity expressed as %ID/Organ; assay type: ADME, organism-based, Adipose tissue; settings: in vivo; procedure, shortened: as §1
# Rattus norvegicus [18] = organism: Rattus norvegicus; assay: Biodistribution of radiolabeled compound in rat brain after 2 hr activity expressed as %ID/Organ; assay type: ADME, organism-based; settings: in vivo; procedure, shortened: as §1
# Rattus norvegicus [19] = organism: Rattus norvegicus; assay: Biodistribution of radiolabeled compound in rat liver after 5 min activity expressed as %ID/Organ; assay type: ADME, organism-based; settings: in vivo; procedure, shortened: as §1
# Rattus norvegicus [20] = organism: Rattus norvegicus; assay: Biodistribution of radiolabeled compound in rat kidney after 5 min activity expressed as %ID/Organ; assay type: ADME, organism-based; settings: in vivo; procedure, shortened: as §1
# Rattus norvegicus [21] = organism: Rattus norvegicus; assay: Biodistribution of radiolabeled compound in rat liver after 30 min activity expressed as %ID/Organ; assay type: ADME, organism-based; settings: in vivo, 0.5 h; procedure, shortened: as §1
# Rattus norvegicus [22] = organism: Rattus norvegicus; assay: Biodistribution of radiolabeled compound in rat liver after 24 hr activity expressed as %ID/Organ; assay type: ADME, organism-based; settings: in vivo; procedure, shortened: as §1
# Rattus norvegicus [23] = organism: Rattus norvegicus; assay: Biodistribution of radiolabeled compound in rat kidney after 2 hr activity expressed as %ID/Organ; assay type: ADME, organism-based; settings: in vivo; procedure, shortened: as §1
# Rattus norvegicus [24] = organism: Rattus norvegicus; assay: Biodistribution of radiolabeled compound in rat blood after 30 min activity expressed as %ID/Organ; assay type: ADME, organism-based; settings: in vivo, 0.5 h; procedure, shortened: as §1
# Rattus norvegicus [25] = organism: Rattus norvegicus; assay: Biodistribution of radiolabeled compound in rat brain after 5 min activity expressed as %ID/Organ; assay type: ADME, organism-based; settings: in vivo; procedure, shortened: as §1
# Rattus norvegicus [26] = organism: Rattus norvegicus; assay: Biodistribution of radiolabeled compound in rat liver after 2 hr activity expressed as %ID/Organ; assay type: ADME, organism-based; settings: in vivo; procedure, shortened: as §1
# Rattus norvegicus [27] = organism: Rattus norvegicus; assay: Biodistribution of radiolabeled compound in rat fat after 30 min activity expressed as %ID/Organ; assay type: ADME, organism-based, Adipose tissue; settings: in vivo, 0.5 h; procedure, shortened: as §1
# Rattus norvegicus [28] = organism: Rattus norvegicus; assay: Biodistribution of radiolabeled compound in rat lung after 30 min activity expressed as %ID/Organ; assay type: ADME, organism-based; settings: in vivo, 0.5 h; procedure, shortened: as §1
# Rattus norvegicus [29] = organism: Rattus norvegicus; assay: Biodistribution of radiolabeled compound in rat bone after 30 min activity expressed as %ID/Organ; assay type: ADME, organism-based, Bone element; settings: in vivo, 0.5 h; procedure, shortened: as §1
# Rattus norvegicus [30] = organism: Rattus norvegicus; assay: Biodistribution of radiolabeled compound in rat heart after 2 hr activity expressed as %ID/Organ; assay type: ADME, organism-based; settings: in vivo; procedure, shortened: as §1
# Rattus norvegicus [31] = organism: Rattus norvegicus; assay: Biodistribution of radiolabeled compound in rat blood after 5 min activity expressed as %ID/Organ; assay type: ADME, organism-based; settings: in vivo; procedure, shortened: as §1
# Rattus norvegicus [32] = organism: Rattus norvegicus; assay: Biodistribution of radiolabeled compound in rat lung after 24 hr activity expressed as %ID/Organ; assay type: ADME, organism-based; settings: in vivo; procedure, shortened: as §1
# Rattus norvegicus [33] = organism: Rattus norvegicus; assay: Biodistribution of radiolabeled compound in rat bone after 24 hr activity expressed as %ID/Organ; assay type: ADME, organism-based, Bone element; settings: in vivo; procedure, shortened: as §1
# Rattus norvegicus [34] = organism: Rattus norvegicus; assay: Biodistribution of radiolabeled compound in rat kidney after 24 hr activity expressed as %ID/Organ; assay type: ADME, organism-based; settings: in vivo; procedure, shortened: as §1
# Rattus norvegicus [35] = organism: Rattus norvegicus; assay: Biodistribution of radiolabeled compound in rat fat after 24 hr activity expressed as %ID/Organ; assay type: ADME, organism-based, Adipose tissue; settings: in vivo; procedure, shortened: as §1
# Rattus norvegicus [36] = organism: Rattus norvegicus; assay: Biodistribution of radiolabeled compound in rat blood after 2 hr activity expressed as %ID/Organ; assay type: ADME, organism-based; settings: in vivo; procedure, shortened: as §1
# Rattus norvegicus [37] = organism: Rattus norvegicus; assay: Biodistribution of radiolabeled compound in rat kidney after 24 hr postinjection activity expressed as %ID/Organ; assay type: ADME, organism-based; settings: in vivo
# Rattus norvegicus [38] = organism: Rattus norvegicus; assay: Biodistribution of radiolabeled compound in rat blood after 24 hr postinjection activity expressed as %ID/Organ; assay type: ADME, organism-based; settings: in vivo
# Rattus norvegicus [39] = organism: Rattus norvegicus; assay: Biodistribution of radiolabeled compound in rat liver after 24 hr postinjection activity expressed as %ID/Organ; assay type: ADME, organism-based; settings: in vivo
substance,measurement,setting,value
Cu-CB-DO2A,Biodistribution,Rattus norvegicus [1],1.39%
same,Biodistribution,Rattus norvegicus [2],0.22%
same,Biodistribution,Rattus norvegicus [3],0.56%
same,Biodistribution,Rattus norvegicus [4],0.0065%
same,Biodistribution,Rattus norvegicus [5],3.99%
same,Biodistribution,Rattus norvegicus [6],0.036%
same,Biodistribution,Rattus norvegicus [7],0.72%
same,Biodistribution,Rattus norvegicus [8],1.14%
same,Biodistribution,Rattus norvegicus [9],0.044%
same,Biodistribution,Rattus norvegicus [10],0.28%
same,Biodistribution,Rattus norvegicus [11],0.14%
same,Biodistribution,Rattus norvegicus [12],0.067%
same,Biodistribution,Rattus norvegicus [13],0.002%
same,Biodistribution,Rattus norvegicus [14],4.52%
same,Biodistribution,Rattus norvegicus [15],18.27%
same,Biodistribution,Rattus norvegicus [16],6.42%
same,Biodistribution,Rattus norvegicus [17],0.22%
same,Biodistribution,Rattus norvegicus [18],0.008%
same,Biodistribution,Rattus norvegicus [19],2.47%
same,Biodistribution,Rattus norvegicus [20],2.64%
same,Biodistribution,Rattus norvegicus [21],1.47%
same,Biodistribution,Rattus norvegicus [22],0.39%
same,Biodistribution,Rattus norvegicus [23],0.44%
same,Biodistribution,Rattus norvegicus [24],3.79%
same,Biodistribution,Rattus norvegicus [25],0.097%
same,Biodistribution,Rattus norvegicus [26],0.93%
same,Biodistribution,Rattus norvegicus [27],2.14%
same,Biodistribution,Rattus norvegicus [28],0.21%
same,Biodistribution,Rattus norvegicus [29],1.69%
same,Biodistribution,Rattus norvegicus [30],0.0095%
same,Biodistribution,Rattus norvegicus [31],13.45%
same,Biodistribution,Rattus norvegicus [32],0.019%
same,Biodistribution,Rattus norvegicus [33],0.24%
same,Biodistribution,Rattus norvegicus [34],0.064%
same,Biodistribution,Rattus norvegicus [35],0.12%
same,Biodistribution,Rattus norvegicus [36],0.32%
Cu-CB-TE2A,Biodistribution,Rattus norvegicus [37],0.064%
same,Biodistribution,Rattus norvegicus [38],0.032%
same,Biodistribution,Rattus norvegicus [39],0.14%
Cu-DOTA,Biodistribution,Rattus norvegicus [37],0.54%
same,Biodistribution,Rattus norvegicus [38],0.58%
same,Biodistribution,Rattus norvegicus [39],1.05%
Cu-TETA,Biodistribution,Rattus norvegicus [37],0.21%
same,Biodistribution,Rattus norvegicus [38],0.21%
same,Biodistribution,Rattus norvegicus [39],0.49%
